Screens: PubChem BioAssay, several laboratories
Sampled rows, rich in hits. Any-hit rate of the full collection: about 2%.
LGR2 inh = blocks bursicon-induced cAMP signaling via Drosophila LGR2 | HEK293 LGR2, CRE-luciferase, bursicon-stimulated, 4 h | inhibition, % at 9.99 µM | 380,000 tested, 0.35% active;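 active = drop in luminescence signal, shown as inhibition above about 50% in the replicate tests, limit read from the data, passing the limit was not always enough; inconclusive = probably only some replicates passing the limit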;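 note: agonist challenge used bursicon conditioned medium at about half maximal strength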
TWEAK-Fn14 inh = blocks TWEAK-Fn14 interaction in a reporter cell assay | AID 1159606 | 360,000 tested, 2% active | inhibition, % at 10 µM | TWEAK-stimulated Fn14 reporter cells, luciferase luminescence, 8 h; in the data active = inhibition above about 50%
TROY signal inh = blocks TROY-dependent signaling in reporter cells. inhibition, % at 10 µM. Q293 LMP1-TROYcd NF-kB luciferase reporter, 4 h. AID 1347056. 360,000 tested, 0.98% active;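 active = compounds whose plate-normalised and pattern-corrected inhibition of the luciferase reporter signal at the single screening dose is 50% or more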
CaV13 FRET inh = Disruptors of the CACNA1D IQ motif to Ca2+-dependent inactivation inhibitor domain association, primary screening, Förster resonance energy transfer in intact living … | HEK cells, CFP/YFP FRET ICDI-IQ, plate reader, 10 min; percent FRET-ratio fall versus neutral wells | inhibition, % at 12.3 µM | AID 743397 | 340,000 tested, 0.098% active;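 active = mean replicate inhibition of at least 30% and at least 1% of replicates passing that level; inconclusive = only one of the two criteria is met; inactive = neither criterion is met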;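 note: 0% = median of the neutral control wells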
Xi reactivation = activators of X-chromosome reactivation in mouse fibroblasts. AID 743238. activation, % at 7.58 µM. 360,000 tested, 0.055% active. XiGFP mouse fibroblasts, % GFP-positive cells imaging, 3 d; cells co-treated with 5-aza-dC sensitizer; scaled so ellipticine positive control = 100%;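 active = mean normalized replicate activation at least 10% and every replicate at or above 10%; inconclusive = only one of the two criteria met; inactive = mean below 10% and not all replicates reach 10%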;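 note: 0% = median of on-plate neutral control wells and 100% = ellipticine 6 µM median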
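System: SV40-immortalized XiGFP fibroblast cells, line 68-5-11 / Incubation: 3-day compound exposure, then 15 min fixation at room temperature / Compound: single concentration per compound, delivered by pin transfer / Buffer or medium: DMEM plus 5-aza-dC sensitizer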
Active calls of the source: *; ? = inconclusive; . = not tested or not shown.

SMILES	LGR2 inh	TWEAK-Fn14 inh	TROY signal inh	CaV13 FRET inh	Xi reactivation
COc1ccc(CCn2c(C)cc(C(=O)CN3C(=O)C(=O)N(Cc4ccco4)C3=O)c2C)cc1	15.2	1.9	-13.1	-2.2	34.3*
C/C=C/c1ccc([C@@H]2[C@@H](CO)N(C(C)=O)[C@@H]2CN(CC)C(=O)CN(C)C)cc1	-1.5	.	.	.	0.2
O=C1C2Sc3[nH]c(=O)sc3C(c3ccccc3)C2C(=O)N1c1ccccc1 (configuration not stated)	-8.9	89.0*	-6.0	-4.9	.
COc1cc(CN2CCc3ccccc3C2)ccc1O	38.6	91.4*	19.2	4.2	1.7
CC1Cc2cc(-c3csc(NC(=O)Cc4ccccc4)n3)ccc2N1S(C)(=O)=O (configuration not stated)	32.2	92.0*	60.5*	-7.1	.
O=C(NCCCN1CCCCCC1)c1ccc2c(c1)NC(=O)C(N1CCOCC1)S2 (configuration not stated)	.	81.7*	.	.	.
CCOC(=O)CSc1nc2ccccc2c(=O)n1Cc1ccco1	4.4	3.9	1.6	-8.8	.
CCCNC(=O)N1CC2(CN(C(=O)Cc3cccnc3)C2)c2c([nH]c3cc(OC)ccc23)[C@H]1CO	-10.4	.	.	.	0.1
Cc1cc(=O)[nH]c(SCC(=O)Nc2cccc3ccccc23)c1C#N	.	15.3	51.8*	-7.1	.
COc1ccc(-c2cc(=O)c3ccc(O)cc3o2)cc1	-18.3	0.3	-69.8	.	.
COc1ccc(C(=O)Nc2nc3ccccc3c(=O)[nH]2)cc1	?	53.0*	-25.1	-6.8	.
C=C1C(=O)O[C@@H]2[C@H]1[C@@H](OC(=O)/C(C)=C/C)C/C(C)=C\C(=O)/C=C(\C)[C@@H]2O	54.8*	66.6*	29.1	-10.1	0.0
C[C@@H]1CCCCO[C@@H](CN(C)C(=O)Nc2ccc3c(c2)OCO3)[C@H](C)CN([C@H](C)CO)C(=O)c2cc(NC(=O)c3ccncc3)ccc2O1	-1.8	.	.	.	0.2
O=C(CSc1ncnc2[nH]ncc12)Nc1nc(-c2ccc(F)c(F)c2)cs1	?	77.6*	39.2	1.6	0.4
O=C(C1CCCN(S(=O)(=O)c2cccc3nsnc23)C1)N1CC=C(c2ccccc2)CC1 (configuration not stated)	.	51.1*	26.6	.	.
CC(=O)Nc1c(Br)cc2c(c1Br)C(=O)c1ccccc1-2	13.7	27.4	-6.2	-5.0	0.2
FC(F)(F)c1cccc(-c2cc3nc(NCCCn4ccnc4)ccn3n2)c1	-34.4	-17.8	-23.6	-5.1	0.2
COC(=O)c1ccc(-c2nc(O)c(C)s2)cc1	-2.2	6.0	3.0	-5.1	0.0
CN(C)S(=O)(=O)c1ccc(NC(=O)c2cc(-c3cccs3)nc3ccccc23)cc1	-6.6	33.4	88.2*	-4.7	0.0
CC(C)CN1CCN(C(=O)COC(=O)c2ccc(S(C)(=O)=O)c([N+](=O)[O-])c2)CC1	22.6	80.3*	21.5	-4.1	-0.1
Cc1ccc(-c2cc(-c3ccccc3)no2)c(O)c1	?	75.8*	52.8*	-3.8	-0.1
COC(=O)c1c(C)[nH]c(C(=O)C(C)OC(=O)C2CC(=O)N(c3ccc(C)cc3)C2)c1C (configuration not stated)	-48.6	24.1	54.0*	-2.1	-0.1
O=C(c1ccc(F)cc1)C1CCN(C(=O)Nc2ccccc2Cl)CC1	-23.5	6.3	-6.5	63.9*	0.0
C=COC(=O)NC1CCc2cc(OC)c(OC)c(OC)c2-c2ccc(SC)c(=O)cc21 (configuration not stated)	-3.9	-24.6	13.7	-3.2	0.1
COCC(=O)Nc1ccc2c(c1)OC[C@H](C)N(C(=O)C1CCCC1)C[C@@H](C)[C@H](OC)CN(C)C2=O	1.4	.	.	.	0.0
SMILES	LGR2 inh	TWEAK-Fn14 inh	TROY signal inh	CaV13 FRET inh	Xi reactivation
NNC(=O)c1cc(-c2cccs2)nc2ccccc12	4.5	-38.8	-4.1	-16.2	-0.1
CCN1CCN(c2nc(-c3ccccc3Cl)nc3ccccc23)CC1	-3.1	68.0*	-10.3	-3.1	0.1
O=S(=O)(c1ccc(NC(=S)NC23CC4CC(CC(C4)C2)C3)cc1)N1CCCCC1	15.6	69.5*	44.5	-6.7	-0.1
COc1ccc(NC(=O)N(C)C[C@@H]2OCc3ccccc3-c3ccccc3C(=O)N([C@@H](C)CO)C[C@H]2C)cc1	8.0	.	.	.	-0.1
CCNC(=O)[C@@H]1[C@@H](CO)[C@@H]2Cn3c(ccc(C4=CCCCC4)c3=O)[C@H]1N2CCC(F)(F)F	-1.2	.	.	.	0.7
C[C@H](CO)N1C[C@H](C)[C@@H](CN(C)S(=O)(=O)c2ccc(Cl)cc2)Oc2ccc(NC(=O)C3CCCCC3)cc2C1=O	.	.	.	.	-0.3
CC(C)NC(=O)N(C)C[C@H]1Oc2cc(C#C[C@@H](C)O)ccc2S(=O)(=O)N([C@@H](C)CO)C[C@@H]1C	-1.7	.	.	.	-1.4
